For data set [1], the system named is Escherichia coli. The data set is described as follows: Antibacterial activity against Escherichia coli ATCC 25922 after 16 to 20 hrs by broth microdilution method. It is filed as functional. The essentials: (§1)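 Broth microdilution per CLSI. Bacteria grown 4-6 h (about 10⁸ CFU/mL), then diluted to about 10⁶ CFU/mL. Medium: Mueller-Hinton broth, except Luria-Bertani broth for E. coli. Compounds in sterile water, twofold series 256-0.5 µg/mL, mixed 1:1 with inoculum, 37 °C for 16-20 h. MIC is the lowest concentration without visible growth. Duplicate wells; experiment repeated at least twice.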
(In general: Broth dilution looks for growth in wells or tubes with falling amounts of substance.)

A short description of data set [2]: Hemolytic activity in sheep RBC after 1 hr. Format: ADME, cell-based, Ovis aries, Erythrocyte. The settings on record: sheep red blood cells (erythrocytes). The essentials:
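Sheep red blood cells (150 µL suspension) mixed with 50 µL of compound dilutions (5120-10 µg/mL), 1 h at 37 °C, then centrifuged. Supernatant read at 540 nm. Percent hemolysis calculated relative to RBC-only control (0%) and 0.1% Triton X-100 (100%).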

Data set [3] concerns Staphylococcus aureus. The data set is described as follows: Antibacterial activity against Staphylococcus aureus ATCC 29213 after 16 to 20 hrs by broth microdilution method. Format: functional. The essentials:
as §1

The next data set relates to Enterococcus faecalis. The data set is described as follows: Antibacterial activity against Enterococcus faecalis ATCC 29212 after 16 to 20 hrs by broth microdilution method. It is filed as functional. The essentials:
as §1

The next data set concerns Salmonella enterica. Briefly: Antibacterial activity against Salmonella enterica ATCC 13076 after 16 to 20 hrs by broth microdilution method. Format: functional. The essentials: as §1
Data set [4] deals with Escherichia coli. The data set is described as follows: Induction of cytoplasmic membrane depolarization in Escherichia coli ATCC 25922 at 10 to 20 ug/ml measured every 2 mins for 12 mins by DiSC35 dye-based fluorescence assay. It is filed as functional, organism-based. The essentials: (§2)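 Mid-log cells (~10⁸ CFU/mL) were suspended in PBS (S. aureus) or HEPES/glucose/KCl with EDTA (E. coli). They were preloaded with DiSC3(5) for 30 min (S. aureus) or 40 min (E. coli), and baseline fluorescence was read for 8 min. Compound was added to 20 µg/mL final, and fluorescence (ex 622/em 670 nm) was read every 2 min for 12 min. Water served as control.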

For data set [5], the system named is Staphylococcus aureus. Briefly: Induction of inner membrane permeabilization in Staphylococcus aureus ATCC 29213 at 10 to 20 ug/ml measured every 2 mins for 12 mins by propidium iodide staining-based fluorescence assay. Format: functional, organism-based. The essentials:
(§3)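 Mid-log cells (~10⁸ CFU/mL) were suspended in PBS (S. aureus) or HEPES/glucose/KCl (E. coli). They were preincubated with propidium iodide for 30 min (S. aureus) or 40 min (E. coli), and baseline fluorescence was read for 8 min. Compound was added to 20 µg/mL final, and fluorescence (ex 535/em 617 nm) was read every 2 min for 12 min.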

The test system of data set [6] is Staphylococcus aureus. The data set is described as follows: Induction of cytoplasmic membrane depolarization in Staphylococcus aureus ATCC 29213 at 10 to 20 ug/ml measured every 2 mins for 12 mins by DiSC35 dye-based fluorescence assay. Format: functional, organism-based. The essentials:
as §2

Data set [7] relates to Escherichia coli. Briefly: Induction of inner membrane permeabilization in Escherichia coli ATCC 25922 at 10 to 20 ug/ml measured every 2 mins for 12 mins by propidium iodide staining-based fluorescence assay. Format: functional, organism-based. The essentials:
as §3

The results in this text go back to ChEMBL document CHEMBL4138242, “Synthesis and antibacterial evaluation of novel cationic chalcone derivatives possessing broad spectrum antibacterial activity” (Eur J Med Chem, 2018).

Active and inactive are the calls of the source. No cut-off for these calls is given here.

Usually MIC stands for the least concentration at which growth counts as inhibited. Usually HC50 stands for the concentration that lyses half of the red blood cells.

Consider `CCCCCCCCCCCCCCCCCC[N+](C)(C)CC(=O)Nc1ccc(C(=O)/C=C/c2ccccc2F)cc1.[Cl-]`, for which the minimum inhibitory concentration (MIC) against Escherichia coli [1], against Staphylococcus aureus [3], in the data set on Enterococcus faecalis and against Salmonella enterica was > 128 µg/mL in each case. Besides, in [2], the concentration for 50% haemolysis (HC50) at 1 h turned out to be 444 µg/mL.
For the compound `CCCC[N+](C)(C)CC(=O)Nc1ccc(C(=O)/C=C/c2cccs2)cc1.[Cl-]`, the minimal inhibitory concentration (MIC) was found to be 64 µg/mL in the data set on Escherichia coli [1], 32 µg/mL against Staphylococcus aureus [3], 32 µg/mL in the data set with Enterococcus faecalis and 128 µg/mL in the data set with Salmonella enterica. The compound also returned a concentration for 50% haemolysis (HC50) at 1 h in data set [2] of 360 µg/mL.
With `CCCCCCCC[N+](C)(C)CC(=O)Nc1ccc(C(=O)/C=C/c2ccccn2)cc1.[Cl-]`, the MIC against Escherichia coli [1] is 16 µg/mL; with Staphylococcus aureus [3], 4 µg/mL; against Enterococcus faecalis it was 8 µg/mL; with Salmonella enterica, 32 µg/mL. In addition, the HC50 at 1 h in data set [2] came to 187 µg/mL.
With `CCCCCCCC[N+](C)(C)CC(=O)Nc1cccc(C(=O)/C=C/c2cccs2)c1.[Cl-]`, the minimal inhibitory concentration (MIC) against Escherichia coli [1] was 16 µg/mL; in the data set on Staphylococcus aureus [3], 2 µg/mL; against Enterococcus faecalis, 4 µg/mL; in the data set with Salmonella enterica it was 16 µg/mL. In data set [2], this compound showed an HC50 at 1 h of 249 µg/mL.
Take `CCCCCCCCCCCCCC[N+](C)(C)CC(=O)Nc1ccc(C(=O)/C=C/c2ccccc2F)cc1.[Cl-]`: the MIC is > 128 µg/mL in the data set on Escherichia coli [1], 8 µg/mL against Staphylococcus aureus [3], > 128 µg/mL in the data set on Enterococcus faecalis and > 128 µg/mL with Salmonella enterica. The HC50 at 1 h in data set [2] amounted to 192 µg/mL.
With `CCCCCCCC[N+](C)(C)CC(=O)Nc1ccc(C(=O)/C=C/c2c(F)cccc2F)cc1.[Cl-]`, the MIC against Escherichia coli [1] was found to be 128 µg/mL; with Staphylococcus aureus [3], 32 µg/mL; in the data set with Enterococcus faecalis, 32 µg/mL; in the data set on Salmonella enterica it was 128 µg/mL. In data set [2], this compound registered a concentration for 50% haemolysis (HC50) at 1 h of 50 µg/mL.
Consider `CCCCCCCC[N+](C)(C)CC(=O)Nc1ccc(C(=O)/C=C/c2cccnc2)cc1.[Cl-]`, for which the MIC was 16 µg/mL with Escherichia coli [1], 4 µg/mL with Staphylococcus aureus [3], 8 µg/mL in the data set on Enterococcus faecalis and 32 µg/mL against Salmonella enterica. In addition, the HC50 at 1 h in data set [2] was determined as 127 µg/mL.
Taken in the same sequence, the figures for `CCCCCCCC[N+](C)(C)CC(=O)Nc1ccc(C(=O)/C=C/c2cccc(Br)n2)cc1.[Cl-]` were 16 µg/mL, 4 µg/mL, 8 µg/mL, 32 µg/mL and 363 µg/mL.
In the same order, the values of `CCCCCCCC[N+](C)(C)CC(=O)Nc1ccc(C(=O)/C=C/c2ncccc2F)cc1.[Cl-]` are 8 µg/mL, 2 µg/mL, 8 µg/mL, 16 µg/mL and 83 µg/mL.
As for `CCCCCCCC[N+](C)(C)CC(=O)Nc1ccc(C(=O)/C=C/c2cccc(F)c2F)cc1.[Cl-]`, the MIC with Escherichia coli [1] is 2 µg/mL; in the data set on Staphylococcus aureus [3], 0.5 µg/mL; with Enterococcus faecalis it was 2 µg/mL; against Salmonella enterica, 8 µg/mL. In addition, the result in the data set with Escherichia coli [4], in the data set with Staphylococcus aureus [5], in the data set with Staphylococcus aureus [6] and in the data set on Escherichia coli [7] was Active. For the same compound, the HC50 at 1 h in [2] came to 56 µg/mL.
With `CCCC[N+](C)(C)CC(=O)Nc1ccc(C(=O)/C=C/c2ccccc2F)cc1.[Cl-]`, the MIC worked out at 64 µg/mL in the data set on Escherichia coli [1], 16 µg/mL in the data set on Staphylococcus aureus [3], 16 µg/mL against Enterococcus faecalis and 128 µg/mL with Salmonella enterica. The HC50 at 1 h in data set [2] was 262 µg/mL.
Turning to `CCCCCCCC[N+](C)(C)CC(=O)Nc1ccc(C(=O)/C=C/c2ccc(C(C)(C)C)cc2)cc1.[Cl-]`, the MIC in the data set with Escherichia coli [1] was determined as 16 µg/mL; in the data set on Staphylococcus aureus [3], 2 µg/mL; in the data set on Enterococcus faecalis it was 4 µg/mL; with Salmonella enterica, 16 µg/mL. The compound further gave a 50% haemolytic concentration (HC50) at 1 h in data set [2] of 284 µg/mL.
For `CCCC[N+](C)(C)CC(=O)Nc1ccc(C(=O)/C=C/c2ccncc2)cc1.[Cl-]`, the minimal inhibitory concentration (MIC) against Escherichia coli [1] is > 128 µg/mL; against Staphylococcus aureus [3], 128 µg/mL; against Enterococcus faecalis it was 128 µg/mL; in the data set with Salmonella enterica it was > 128 µg/mL. Moreover, the HC50 at 1 h in data set [2] was > 500 µg/mL.
As for `CCCCCCCCCCCC[N+](C)(C)CC(=O)Nc1ccc(C(=O)/C=C/c2ccccc2F)cc1.[Cl-]`, the MIC amounted to 16 µg/mL against Escherichia coli [1], 4 µg/mL against Staphylococcus aureus [3], 8 µg/mL against Enterococcus faecalis and 32 µg/mL in the data set with Salmonella enterica. This compound came in with a 50% haemolytic concentration (HC50) at 1 h in data set [2] of 293 µg/mL.
Turning to `C[C@@H](O)[C@H]1C(=O)N2C(C(=O)O)=C(S[C@@H]3CN[C@H](C(=O)N(C)C)C3)[C@H](C)[C@H]12` [MEROPENEM], the MIC in the data set on Escherichia coli [1] is < 0.125 µg/mL.
On to `CCCCCCCC[N+](C)(C)CC(=O)Nc1ccc(C(=O)/C=C/c2cccc(F)c2)cc1.[Cl-]`, for which the MIC is > 128 µg/mL against Escherichia coli [1], 32 µg/mL in the data set with Staphylococcus aureus [3], 64 µg/mL with Enterococcus faecalis and > 128 µg/mL in the data set with Salmonella enterica. In [2], the HC50 at 1 h was 68 µg/mL.
For the compound `CCCCCCCC[N+](C)(C)CC(=O)Nc1ccc(C(=O)/C=C/c2ccncc2)cc1.[Cl-]`, the MIC with Escherichia coli [1] was determined as 16 µg/mL; in the data set with Staphylococcus aureus [3] it was 4 µg/mL; in the data set on Enterococcus faecalis, 8 µg/mL; in the data set with Salmonella enterica, 32 µg/mL. Further, the HC50 at 1 h in [2] is 200 µg/mL.
Consider `CCCCCCCC[N+](C)(C)CC(=O)Nc1ccc(C(=O)/C=C/c2cc([N+](=O)[O-])ccc2OCC)cc1.[Cl-]`, for which the MIC in the data set on Escherichia coli [1] is > 128 µg/mL; against Staphylococcus aureus [3], 8 µg/mL; against Enterococcus faecalis, 2 µg/mL; against Salmonella enterica it was > 128 µg/mL. For the same compound, the concentration for 50% haemolysis (HC50) at 1 h in data set [2] turned out to be 102 µg/mL.
